In ChEMBL document CHEMBL1126036, “Quinolone antibacterial agents. Synthesis and structure-activity relationships of a series of amino acid prodrugs of racemic and chiral 7-(3-amino-1-pyrrolidinyl)quinolones. Highly soluble quinolone prodrugs with in vivo pseudomonas activity” (J Med Chem, 1992):
Values after ≈ are worked out from the molar mass of the structure shown.

Key:
Escherichia coli [1] = assay: In vivo potency against acute systemic infection in mouse caused by Escherichia coli vogel on subcutaneous injection.; assay type: functional; settings: sc, read-out: PD50
Procedure, shortened: (§1)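 Acute systemic mouse infection. A single subcutaneous dose was injected at the time of challenge. Potency is reported as the median protective dose (PD50, mg/kg), determined by earlier published methods.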

Staphylococcus aureus [2] = assay: In vitro antibacterial activity against gram positive Staphylococcus aureus UC76.; assay type: functional
Providencia rettgeri = assay: In vitro antibacterial activity against gram negative Providencia rettgeri M-1771.; assay type: functional
[3] = Solubility (at pH 7.4); assay type: physicochemical; settings: buffer, read-out: S
Procedure, shortened: (§2)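 Solubility was measured either from HPLC peak areas at equilibrium or by a conventional weight-per-volume method. All solutions were held for 24 h before measurement.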

Mus musculus [4] = assay: In vivo potency against acute systemic infection in mouse caused by Streptococcus pyogenes C-203 on oral administration by gavage; assay type: functional; settings: read-out: PD50
Procedure, shortened: (§3)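 Acute systemic mouse infection. A single oral dose was given by gavage at the time of challenge. Potency is reported as the median protective dose (PD50, mg/kg), determined by earlier published methods.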

Streptococcus pyogenes = assay: In vitro antibacterial activity against gram positive Streptococcus pyogenes C-203.; assay type: functional
Pseudomonas aeruginosa = assay: In vitro antibacterial activity against gram negative Pseudomonas aeruginosa UI-18.; assay type: functional
Escherichia coli [5] = assay: In vivo potency against acute systemic infection in mouse caused by Escherichia coli Vogel on oral administration by gavage.; assay type: functional; settings: read-out: PD50; procedure, shortened: as §3
[6] = Solubility (at pH 4); assay type: physicochemical; settings: buffer; for solubility: read-out: S; procedure, shortened: as §2
Mus musculus [7] = assay: In vivo potency against acute systemic infection in mouse caused by Streptococcus pyogenes C-203 on subcutaneous injection; assay type: functional; settings: sc, read-out: PD50; procedure, shortened: as §1
[8] = Solubility (in 0.1 N HCl); assay type: physicochemical; settings: read-out: S; procedure, shortened: as §2
Escherichia coli [9] = assay: In vitro antibacterial activity against gram negative Escherichia coli Vogel.; assay type: functional
Klebsiella pneumoniae [10] = assay: In vitro antibacterial activity against gram negative Klebsiella pneumoniae MGH-2.; assay type: functional
Streptococcus pneumoniae [11] = assay: In vitro antibacterial activity against gram positive Streptococcus pneumoniae SV-1.; assay type: functional
Mus musculus [12] = assay: In vivo potency against acute systemic infection in mouse caused by Pseudomonas aeruginosa. UI-18. on subcutaneous injection.; assay type: functional; settings: sc, read-out: PD50; procedure, shortened: as §1
Streptococcus pneumoniae [13] = assay: In vivo potency against acute systemic infection in mouse caused by Streptococcus pneumoniae SV-1 on subcutaneous injection.; assay type: functional; settings: sc, read-out: PD50; procedure, shortened: as §1
Enterococcus faecalis = assay: In vitro antibacterial activity against gram positive Enterococcus faecalis MGH-2.; assay type: functional
Mus musculus [14] = assay: In vivo potency against acute systemic infection in mouse caused by Pseudomonas aeruginosa UI-18 on oral administration by gavage.; assay type: functional; settings: read-out: PD50; procedure, shortened: as §3
Enterobacter cloacae = assay: In vitro antibacterial activity against gram negative Enterobacter cloacae MA 2646.; assay type: functional
Staphylococcus aureus [15] = assay: In vitro antibacterial activity against gram positive Staphylococcus aureus H-228.; assay type: functional
Streptococcus pneumoniae [16] = assay: In vivo potency against acute systemic infection in mouse caused by Streptococcus pneumoniae SV-1 on oral administration by gavage.; assay type: functional; settings: read-out: PD50; procedure, shortened: as §3
[17] = Aqueous solubility; assay type: physicochemical; settings: read-out: S; procedure, shortened: as §2
[18] = target: DNA gyrase (Escherichia coli) (UniProt P0AES6+P0AES4); assay: In vitro concentration inhibiting DNA gyrase induced cleavage in Escherichia coli H560.; assay type: functional
Procedure, shortened: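 DNA gyrase test run as described in earlier work. The value is the drug concentration (µg/mL) needed to cause DNA cleavage.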

Klebsiella pneumoniae [19] = assay: In vitro antibacterial activity against gram negative Klebsiella pneumoniae. MGH-2; assay type: functional

Structure (SMILES)	ED50 (Escherichia coli [1]) [mg/kg]	MIC (Staphylococcus aureus [2]) [µg/mL]	MIC (Providencia rettgeri) [µg/mL]	solubility [3] [µg/mL]	ED50 (Mus musculus [4]) [mg/kg]	MIC (Streptococcus pyogenes) [µg/mL]	MIC (Pseudomonas aeruginosa) [µg/mL]	ED50 (Escherichia coli [5]) [mg/kg]	ED50 (Mus musculus [7]) [mg/kg]	solubility [8] [µg/mL]	MIC (Escherichia coli [9]) [µg/mL]	MIC (Klebsiella pneumoniae [10]) [µg/mL]	MIC (Streptococcus pneumoniae [11]) [µg/mL]	ED50 (Streptococcus pneumoniae [13]) [mg/kg]	MIC (Enterococcus faecalis) [µg/mL]	MIC (Enterobacter cloacae) [µg/mL]	MIC (Staphylococcus aureus [15]) [µg/mL]	ED50 (Streptococcus pneumoniae [16]) [mg/kg]	solubility ([17]; water (aqueous)) [µg/mL]	Cleavage [18] [µg/mL]	also measured
NC1CCN(c2nc3c(cc2F)c(=O)c(C(=O)O)cn3-c2ccc(F)cc2F)C1 (stereo not drawn) [TOSUFLOXACIN]	0.3	0.025 (≈ 0.0618 µM)	0.1 (≈ 0.247 µM)	100 (≈ 247 µM)	5	0.05 (≈ 0.124 µM)	0.4 (≈ 0.989 µM)	1	3	400 (≈ 989 µM)	0.013 (≈ 0.0322 µM)	0.05 (≈ 0.124 µM)	0.025 (≈ 0.0618 µM)	3	0.1 (≈ 0.247 µM)	0.025 (≈ 0.0618 µM)	0.05 (≈ 0.124 µM)	14	650 (≈ 1610 µM)		S [6]: 0.55 mg/mL; ED50 (Mus musculus [12]): 4 mg/kg; ED50 (Mus musculus [14]): 6 mg/kg
C[C@H](N)C(=O)NC1CCN(c2c(F)cc3c(=O)c(C(=O)O)cn(C4CC4)c3c2F)C1.Cl.O (stereo partly drawn)	0.3	0.05	0.2	90	12	0.1	0.4	2	4	7200	0.2	0.2	0.1	9	0.4	0.2	0.2	13	31000	1	solubility [6]: 25000 µg/mL; ED50 (Mus musculus [12]): 2 mg/kg; ED50 (Mus musculus [14]): 13 mg/kg
Cl.NC1CCN(c2cc3c(cc2F)c(=O)c(C(=O)O)cn3C2CC2)C1.O (stereo not drawn)	0.5	0.025	0.1		97	0.1	0.1	3	11		0.025	0.05	0.1	4	0.1	0.025	0.2	43		0.1	ED50 (Mus musculus [12]): 5 mg/kg; ED50 (Mus musculus [14]): 49 mg/kg
C[C@H](N)C(=O)NC1CCN(c2cc3c(cc2F)c(=O)c(C(=O)O)cn3C2CC2)C1.Cl.O (stereo partly drawn)	0.5	0.4	1.6	270	> 100	0.4	1.6	5	5	> 100000	0.4	0.8	0.4	13	1.6	0.8	3.1	> 100	> 100000	1	solubility [6]: > 100000 µg/mL
NC(=O)CC[C@H](N)C(=O)NC1CCN(c2nc3c(cc2F)c(=O)c(C(=O)O)cn3C2CC2)C1 (stereo partly drawn)	0.4	0.8 (≈ 1.74 µM)	25 (≈ 54.3 µM)			12.5 (≈ 27.1 µM)	> 25	4.8		1400 (≈ 3040 µM)	6.3 (≈ 13.7 µM)		12.5 (≈ 27.1 µM)		6.3 (≈ 13.7 µM)	6.3 (≈ 13.7 µM)	3.1 (≈ 6.73 µM)		6100 (≈ 13200 µM)	5	solubility [6]: 3100 µg/mL (≈ 6730 µM); MIC (Klebsiella pneumoniae [19]): 12.5 µg/mL (≈ 27.1 µM); solubility ([17]; pH 7.4 phosphate buffer): 50 µg/mL (≈ 109 µM)
C[C@H](N)C(=O)N[C@H]1CCN(c2c(F)c(N)c3c(=O)c(C(=O)O)cn(C4CC4)c3c2F)C1.Cl.O	2.5	0.025	0.4	40	6.3	0.05	1.6	5	23	2800	0.05	0.2	0.05	13	0.2	0.05	0.1	17	18000	2.5	solubility [6]: 58000 µg/mL; ED50 (Mus musculus [12]): 4 mg/kg; ED50 (Mus musculus [14]): 9.6 mg/kg
Cl.NC1CCN(c2c(F)cc3c(=O)c(C(=O)O)cn(C4CC4)c3c2F)C1 (stereo not drawn)	0.2	0.006	0.05	80	7	0.05	0.05	1	2	3000	0.013	0.025	0.05	6	0.05	0.025	0.025	15	15000	0.1	solubility [6]: 2400 µg/mL; ED50 (Mus musculus [12]): 3 mg/kg; ED50 (Mus musculus [14]): 7 mg/kg
